Measurements from PubChem BioAssay AID504382 (The Scripps Research Institute Molecular Screening Center, 2011).
Hit rate of the full screen: of about 2,500 compounds, about 460 (18%) were called active. These entries were drawn from the full list. Values without a mark were called inactive.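 Rule for the calls: active = mean activation above a cutoff of low control average plus 3 SD from the earlier screen (cut at about 12% in these data); inactive = the rest.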

Assay: IANBD-channel fluorescence artefacts in buffer – biochemical, artefact control for cardiac RTF calcium sensitizer project, confirmation (AID 504382)
Conditions: IANBD fluorescence interference counterscreen, EC20 Ca2+, at 7.2 µM, stronger effect = higher value, scaled: EC20 calcium 0, EC100 calcium 100
Method in brief: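 Medium: MOPS/KCl/MgCl2/EGTA/NTA/DTT buffer, pH 7.2 | Reagent: EC20 calcium, 0.472 mM | Compound dosing: 7.2 µM single dose | Times: 15 min compound exposure at 25 °C | Signal: Fluorescence, 480/540 nm | Measure: Interference relative to controls | Repeats: Triplicate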

SMILES	fluorescence artifact activation
COc1ccc(/C=C/C=C2\N=C(SC)SC2=O)cc1	-0.02%
Cc1ccc2c(C(=O)CN3CCC(C(N)=O)CC3)c(C)[nH]c2c1	9.54%
COCCNC(=O)CSc1nc(N)c(NC(=O)c2ccccc2F)c(=O)[nH]1	1.87%
COC(=O)[C@@H]1C[C@@]2(O)[C@H](O)[C@H](O)[C@H](O)C[C@H]2N1C/C=C/c1ccccc1	2.09%
CC(=O)N1C(=O)C(=C2C=C(C)OC(C)=C2)c2ccccc21	21.3% (active)
Cc1nc(NC(=O)c2ccccc2[N+](=O)[O-])sc1C(=O)N(C)C	0.02%
COC(=O)C/C(O)=C(/N=Nc1cccc(C(F)(F)F)c1)C(=O)OC	0.94%
O=C(NCC1CCCO1)c1ccc2c(c1)C(=O)N(c1cccc([N+](=O)[O-])c1)C2=O (centres undefined)	14% (active)
COc1ccc(N=Nc2nc3cc(Br)c(Br)cc3n2C)c(OC)c1	765% (active)
CN1C(=O)NC(c2ccccc2[N+](=O)[O-])C2=C1CCCC2=O (centres undefined)	0.1%
C[C@H](CO)N1C[C@H](C)[C@@H](CN(C)Cc2ccncc2)Oc2c(NS(=O)(=O)c3ccc(F)cc3)cccc2C1=O	0.19%
Fc1ccc(-c2[nH]ncc2CN(CC2CCC2)CC2CCCO2)c(F)c1 (centres undefined)	8.43%
CCCNS(=O)(=O)c1ccc2c(c1)n(C)c(=O)n2C	1.63%
COC(=O)c1ccc(-c2ccc(F)cc2)nc1C	-0.07%
O=C(/C=C/c1cccc(F)c1)Nc1cc(S(=O)(=O)N2CCOCC2)ccc1N1CCCC1	0.02%
O=C(Nc1cccc(Cl)c1)c1cc(S(=O)(=O)NCCc2ccc(Cl)cc2)ccc1F	10.6%
C[C@H](O)C(=O)C1=Nc2c(nc(N)[nH]c2=O)NC1	0.04%
Cc1ccc(NC(=O)C(OC(=O)c2ccc(F)cc2)c2ccccc2)cc1Cl (centres undefined)	-0.03%
O=C(N/N=C/c1c(O)ccc2ccccc12)c1cccc(C(F)(F)F)c1	53.1% (active)
CC1=CC=CN2CC(O)CN=C12 (centres undefined)	3.77%

SMILES	fluorescence artifact activation
Cc1ccc(C(=O)NCC(=O)OCC(=O)N(CC(C)C)c2c(N)n(Cc3ccccc3)c(=O)[nH]c2=O)cc1	0.05%
CN1CCC[C@@H]1CCNC(=O)c1cccc2c1C(=O)c1ccc(N3CCCC3)cc1S2(=O)=O	-0.09%
CCCCOC(=O)Cn1c2ccc(OC)cc2c2nc3ccccc3nc21	0.92%
Cc1cccc(NC(=O)CN2C(=O)N/C(=C/c3ccc(C)s3)C2=O)c1	0.09%
CN1CC=C2C(C#N)=C(N)C(C#N)(C#N)[C@H](c3cccc(Cl)c3)C2C1 (some centres undefined)	10.2%
O=C(O)CN1C(=O)/C(=C/c2ccc(SCc3ccccc3)o2)SC1=S	11.5%
COc1cccc(CC(NC(C)=O)C(=O)NC2CCN(c3nc(C)cc(C)c3C#N)CC2)c1OC (centres undefined)	6.12%
Nc1nnnn1/N=C/c1cc(Cl)cc(Cl)c1O	0.11%
Nc1cccc2c1C(=O)N(c1ccccc1)C2=O	1.26%
CCN1/C(=C/c2ccc3cc(C)ccc3[n+]2CC)Sc2ccc3sccc3c21	0.99%
COc1ccc(S(=O)(=O)N2CCSC2)cc1C	0.17%
CCCCCOc1ccc(CN2CCOCC2)cc1Cl	25.8% (active)
CCCCCn1nc(-c2ccccc2)c2nc3ccccc3nc21	20.1% (active)
Cc1ccc(CC2C(=O)N(c3ccc(C)cc3)C(=O)C2C)cc1 (centres undefined)	0.52%
Cc1c(N=C2N=C(NC(=O)Nc3ccc(Cl)cc3)c3ccccc32)c(=O)n(-c2ccccc2)n1C	20.3% (active)
O=C1c2cccc3cccc(c23)C(=O)N1CC1CCN(S(=O)(=O)c2ccc(F)cc2)CC1	34.6% (active)
CCN(CC)c1ccc2cc(-c3nc4ccccc4n3C)c(=O)oc2c1	0.12%
CN(C)c1ccc(/C=C/C(=O)c2cccc(Br)c2)cc1	0.06%
COc1ccc(NC(=O)CSc2ccc3c4c(cccc24)C(=O)c2ccccc2-3)cc1	0.08%
Nc1ccc2nc3c(=O)n(C4CCCCC4)c(=O)[nH]c3nc2c1	1.78%

SMILES	fluorescence artifact activation
C/C(=N/NC(=O)CNC(=O)Cc1ccccc1)c1ccco1	0%
CCN(CC)c1ccc2oc(=O)c(C)nc2c1	124% (active)
CC(C)C(=O)COc1c2occc2cc2ccc(=O)oc12	0.07%
Cc1cc(C)n(CC(O)COc2ccccc2)n1 (centres undefined)	0.59%
O=C(Nc1ccccc1)C1CC2CCCC(C1)C2=O (centres undefined)	2.4%
COc1ccccc1NCC(=O)NC(=O)NC1CCCCC1	0.02%
O=C(COc1ccc(Cl)cc1[N+](=O)[O-])N1CCCCCC1	0.34%
CC1=CC2=NC(=O)/C(=C\c3ccc(-c4cccc(Cl)c4)o3)C(=N)N2O1	7.64%
O=C(CNCc1cccs1)Nc1ccc(S(=O)(=O)N2CCCCC2)cc1	15.8% (active)
CCCOc1ccc(-c2nn(-c3ccccc3)cc2/C=C2\SC(N)=NC2=O)cc1	0.02%
CCOC(=O)c1ccc(N=c2sc(C(=O)OC)cc(=O)n2CCCN2CCOCC2)cc1	-0.02%
Cc1ccc(S(=O)(=O)N2CCN(c3ncccn3)CC2)cc1C	-0.05%
CCOc1ccc(CNC(=O)c2ccc(Sc3ccc(Cl)cc3)c(NC(C)=O)c2)cc1	1.09%
CC1CC1c1ccc(/C=C(\C#N)C(=O)Nc2ccc(Cl)cc2Cl)o1 (centres undefined)	5.23%
CC(=O)Oc1ccc(NC(=O)Cc2ccccc2)c(C(=O)O)c1	4.96%
O=C1NC(c2ccco2)Nc2sc3c(c21)CCN(Cc1ccccc1)C3 (centres undefined)	0.37%
Cc1noc(C)c1NC(=O)N(C)C[C@H]1Oc2c(NS(=O)(=O)c3cccs3)cccc2C(=O)N([C@H](C)CO)C[C@@H]1C	-0.07%
COc1ccc(CCNC(=O)CN(C)S(=O)(=O)c2ccc3c(c2)CCC(=O)N3)cc1OC	-0.01%
O=C(Nc1cc2c3c(c1)CC(=O)N3CCC2)C1CC1	0.03%
